The values that follow come from ChEMBL document CHEMBL4811272, “A new sulfated triterpene glycoside from the sea cucumber Colochirus quadrangularis, and evaluation of its antifungal, antitumor and immunomodulatory activities” (Bioorg Med Chem, 2021).

One experiment deals with Cryptococcus neoformans. In words: Antifungal activity against Cryptococcus neoformans ATCC 32609 by microplate reader assay. The format is functional. The settings on record: ATTCC32609. The method, boiled down:
(§1)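 Broth microdilution read by optical density at 630 nm. MIC80 is the first well with about 80% less growth than the drug-free well. Each concentration was run in three replicate wells, and values are means of three independent experiments.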

The next experiment concerns Candida tropicalis. In words: Antifungal activity against clinical strain Candida tropicalis by microplate reader assay. The format is functional. The method, boiled down:
as §1

The test system of another experiment is Candida parapsilosis. In words: Antifungal activity against clinical strain Candida parapsilosis by microplate reader assay. The format is functional. The settings on record: Lodderomyces parapsilosis. The method, boiled down: as §1
The subject of the next experiment is MKN-28. In words: Cytotoxicity against human MKN-28 cells assessed as reduction in cell viability by sulforhodamine B assay. The format is functional, cell-based. The method, boiled down: (§2)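 Cells were kept in RPMI-1640 with 10% FBS, 2 mM L-glutamine, 50 μM β-mercaptoethanol and penicillin/streptomycin, at 37 °C in 5% CO2. SRB assay used 100, 10, 1, 0.1 and 0.01 μM, each in triplicate. Percent inhibition was calculated against solvent control OD. IC50 came from Logit curve fitting and is the mean of three independent experiments.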

A further experiment relates to MCF7. In words: Cytotoxicity against human MCF7 cells assessed as reduction in cell viability by sulforhodamine B assay. The format is functional, cell-based. In outline: as §2
Experiment [1] deals with HCT-116. In words: Cytotoxicity against human HCT-116 cells assessed as reduction in cell viability by sulforhodamine B assay. The format is functional, cell-based. In outline: as §2
The subject of experiment [2] is Bel-7402. The experiment in a line: Cytotoxicity against human Bel-7402 cells assessed as reduction in cell viability by sulforhodamine B assay. The format is functional, cell-based. In outline: as §2
Experiment [3] is described as follows: Cytotoxicity against human HO-8910 cells assessed as reduction in cell viability by sulforhodamine B assay. The format is functional, cell-based. The method, boiled down:
as §2

The subject of a further experiment is Pyricularia oryzae. In words: Antifungal activity against Pyricularia oryzae P-2B by measuring minimum morphological deformation concentration. The format is functional. The settings on record: read-out: MEC.
Experiment [4] relates to HCT-116. In words: Induction of apoptosis in human HCT-116 cells assessed as decrease in viable cells measured upto 2 times of IC50 concentration by annexin V staining based flow cytometry analysis. The format is functional, cell-based. The method, boiled down: (§3)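 HCT-116 cells treated with vehicle or three compound concentrations, collected, and stained with Annexin V-FITC and propidium iodide in the dark at 4 °C. Flow cytometry quadrants: Q4 live, Q3 early apoptotic, Q2 late apoptotic, Q1 necrotic. n = 3; ANOVA vs vehicle.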

Experiment [5] deals with HCT-116. The experiment in a line: Induction of apoptosis in human HCT-116 cells assessed as increase in late apoptotic cells measured upto 2 times of IC50 concentration by annexin V staining based flow cytometry analysis. The format is functional, cell-based. In outline:
as §3

The next experiment deals with HMEC-1. The experiment in a line: Antiproliferative activity against human HMEC-1 cells assessed as inhibition of proliferation by SRB method. The format is functional, cell-based. In outline:
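HMEC-1 endothelial cells seeded and exposed to compound. Proliferation read by SRB and migration by Transwell. IC50 calculated from three independent experiments.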

Experiment [6] concerns the target Vascular endothelial growth factor receptor 2 (Mus musculus, UniProt P35918). The experiment in a line: Inhibition of VEGFR2 in mouse NIH/3T3 cells assessed as reduction of VEGF-stimulated phosphorylation. The format is cell-based. In outline: (§4)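 NIH/3T3 fibroblasts transfected to overexpress VEGFR-2 or PDGFR-β, starved 24 h, then given compound. Stimulation: VEGF 500 ng/mL for VEGFR-2 cells, PDGF-BB 150 ng/mL for PDGFR-β cells. Cells fixed in 4% paraformaldehyde and probed with PY-99 anti-phosphotyrosine, secondary IgG and HRP-avidin. OD 405 nm read after ABTS; IC50 from three independent experiments.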

The target in experiment [7] is Platelet-derived growth factor receptor beta (Mus musculus, UniProt P05622). In words: Inhibition of PDGFRbeta in mouse NIH/3T3 cells assessed as reduction of PDGF-BB-stimulated phosphorylation. The format is cell-based. The method, boiled down:
as §4

In the next experiment the test system is CCRF S-180. The experiment in a line: Antitumor activity against mouse S-180 cells implanted in KM mouse assessed as tumor growth inhibition at 5 mg/kg, IG administered everyday for 7 days relative to control. The format is functional. Particulars: CCRF S-180, po, 168 h, time 7 day, read-out: TGI. The method, boiled down:
(§5)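 S-180 or H22 cells, about 2.5 × 10⁶ per mouse, injected s.c. in the right axilla of wild-type KM mice. Randomized after 24 h and dosed intragastrically for 7 days; sacrificed 24 h after the last dose. TGI = (W_C − W_T)/W_C × 100% from average tumor weight. n = 8; one-way ANOVA vs vehicle.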

The subject of the next experiment is H22. The experiment in a line: Antitumor activity against mouse H22 cells implanted in KM mouse assessed as tumor growth inhibition at 5 mg/kg, IG administered everyday for 7 days relative to control. The format is functional. The settings on record: H22, po, 168 h, time 7 day, read-out: TGI. The method, boiled down:
as §5

Experiment [8] concerns Bel-7402. In words: Antitumor activity against human Bel-7402 cells implanted in BALB/c-nu mouse assessed as tumor growth inhibition at 500 mg/kg, IG administered everyday for 7 days relative to control. The format is functional. Particulars: Bel-7402, po, 168 h, time 7 day, read-out: TGI.
Experiment [9] concerns HCT-116. The experiment in a line: Induction of apoptosis in human HCT-116 cells assessed as apoptosis associated morphological changes measured upto 2 times of IC50 concentration for 24 hrs by Hoechst staining method. The format is functional, cell-based. The method, boiled down:
(§6)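 HCT-116 cells treated with vehicle or three compound concentrations, then stained with Hoechst 33258. Nuclei examined by inverted fluorescence microscopy at ×400 in five random fields. Apoptotic cells expressed as % of cells counted. n = 3; ANOVA vs vehicle.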

Experiment [10] relates to HCT-116. In words: Induction of apoptosis in human HCT-116 cells assessed as apoptotic nuclei cells measured upto 2 times of IC50 concentration for 24 hrs by Hoechst staining method. The format is functional, cell-based. In outline:
as §6

The test system of experiment [11] is Bel-7402. The experiment in a line: Antitumor activity against human Bel-7402 cells implanted in BALB/c-nu mouse assessed as T/C ratio at 5 mg/kg, IG administered everyday for 7 days relative to control. The format is functional. The settings on record: time 7 day.
For experiment [12], the system named is Bel-7402. The experiment in a line: Antitumor activity against human Bel-7402 cells implanted in BALB/c-nu mouse assessed as T/C ratio at 50 mg/kg, IG administered everyday for 7 days relative to control. The format is functional. The settings on record: time 7 day.
In experiment [13] the test system is Bel-7402. In words: Antitumor activity against human Bel-7402 cells implanted in BALB/c-nu mouse assessed as T/C ratio at 500 mg/kg, IG administered everyday for 7 days relative to control. The format is functional. Particulars: time 7 day.
In experiment [14] the test system is Mus musculus. The experiment in a line: Immunomodulatory activity in cyclophosphamide-immunosuppressed KM mouse assessed as improved thymus index in at 50 to 500 mg/kg, IG once daily measured after 14 days. The format is functional, organism-based. The settings on record: dose 50-500 mg/kg, time 14.0 day. The method, boiled down: (§7)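 KM mice dosed intragastrically at 5, 50 or 500 mg/kg; vehicle 0.5% CMC-Na. After five doses, immunized i.p. with 0.2 mL 20% rabbit erythrocytes, and dosing continued for 8 days. CTX 30 mg/kg i.p. on days 2, 4 and 6 after immunization. 1 h after the last dose, spleen and thymus weighed; index in g/kg. n = 8.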

The subject of experiment [15] is Mus musculus. In words: Immunomodulatory activity in cyclophosphamide-immunosuppressed KM mouse assessed as improved spleen index in at 50 to 500 mg/kg, IG once daily measured after 14 days. The format is functional, organism-based. The settings on record: dose 50-500 mg/kg, time 14.0 day. The method, boiled down: as §7

Each structure is given as a SMILES string. The source made the active and inactive calls. No cut-off for these calls is given here. Some results are limits rather than exact numbers.

Sequence of Platelet-derived growth factor receptor beta (P05622 whole entry): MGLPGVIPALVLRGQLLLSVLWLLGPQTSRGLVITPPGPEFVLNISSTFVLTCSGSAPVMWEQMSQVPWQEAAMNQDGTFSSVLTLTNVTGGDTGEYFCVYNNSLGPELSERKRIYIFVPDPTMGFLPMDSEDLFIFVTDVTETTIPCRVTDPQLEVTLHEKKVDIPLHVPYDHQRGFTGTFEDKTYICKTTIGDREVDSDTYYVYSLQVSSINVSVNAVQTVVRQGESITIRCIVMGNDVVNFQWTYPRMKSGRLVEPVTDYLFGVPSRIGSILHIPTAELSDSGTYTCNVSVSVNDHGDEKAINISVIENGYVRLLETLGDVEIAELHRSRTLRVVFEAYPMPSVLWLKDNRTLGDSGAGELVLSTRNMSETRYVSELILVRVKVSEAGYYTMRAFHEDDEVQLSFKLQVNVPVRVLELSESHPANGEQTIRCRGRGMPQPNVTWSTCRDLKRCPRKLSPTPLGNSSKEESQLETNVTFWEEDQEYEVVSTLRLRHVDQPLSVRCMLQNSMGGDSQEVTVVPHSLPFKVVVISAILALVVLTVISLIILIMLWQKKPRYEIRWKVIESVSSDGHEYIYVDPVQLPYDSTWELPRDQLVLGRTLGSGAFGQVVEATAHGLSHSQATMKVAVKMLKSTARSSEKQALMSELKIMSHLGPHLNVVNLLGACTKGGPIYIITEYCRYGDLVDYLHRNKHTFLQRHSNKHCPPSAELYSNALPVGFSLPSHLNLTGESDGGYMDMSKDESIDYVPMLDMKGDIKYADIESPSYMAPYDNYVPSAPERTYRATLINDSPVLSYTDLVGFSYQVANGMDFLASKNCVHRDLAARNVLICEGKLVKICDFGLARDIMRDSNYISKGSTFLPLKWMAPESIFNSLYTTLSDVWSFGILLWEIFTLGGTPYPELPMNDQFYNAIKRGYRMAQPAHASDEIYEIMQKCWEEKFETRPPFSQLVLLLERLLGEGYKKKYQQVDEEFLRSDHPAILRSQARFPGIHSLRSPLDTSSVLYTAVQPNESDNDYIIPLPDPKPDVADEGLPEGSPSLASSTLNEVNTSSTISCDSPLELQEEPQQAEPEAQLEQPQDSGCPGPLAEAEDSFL
Sequence of Vascular endothelial growth factor receptor 2 (P35918 whole entry): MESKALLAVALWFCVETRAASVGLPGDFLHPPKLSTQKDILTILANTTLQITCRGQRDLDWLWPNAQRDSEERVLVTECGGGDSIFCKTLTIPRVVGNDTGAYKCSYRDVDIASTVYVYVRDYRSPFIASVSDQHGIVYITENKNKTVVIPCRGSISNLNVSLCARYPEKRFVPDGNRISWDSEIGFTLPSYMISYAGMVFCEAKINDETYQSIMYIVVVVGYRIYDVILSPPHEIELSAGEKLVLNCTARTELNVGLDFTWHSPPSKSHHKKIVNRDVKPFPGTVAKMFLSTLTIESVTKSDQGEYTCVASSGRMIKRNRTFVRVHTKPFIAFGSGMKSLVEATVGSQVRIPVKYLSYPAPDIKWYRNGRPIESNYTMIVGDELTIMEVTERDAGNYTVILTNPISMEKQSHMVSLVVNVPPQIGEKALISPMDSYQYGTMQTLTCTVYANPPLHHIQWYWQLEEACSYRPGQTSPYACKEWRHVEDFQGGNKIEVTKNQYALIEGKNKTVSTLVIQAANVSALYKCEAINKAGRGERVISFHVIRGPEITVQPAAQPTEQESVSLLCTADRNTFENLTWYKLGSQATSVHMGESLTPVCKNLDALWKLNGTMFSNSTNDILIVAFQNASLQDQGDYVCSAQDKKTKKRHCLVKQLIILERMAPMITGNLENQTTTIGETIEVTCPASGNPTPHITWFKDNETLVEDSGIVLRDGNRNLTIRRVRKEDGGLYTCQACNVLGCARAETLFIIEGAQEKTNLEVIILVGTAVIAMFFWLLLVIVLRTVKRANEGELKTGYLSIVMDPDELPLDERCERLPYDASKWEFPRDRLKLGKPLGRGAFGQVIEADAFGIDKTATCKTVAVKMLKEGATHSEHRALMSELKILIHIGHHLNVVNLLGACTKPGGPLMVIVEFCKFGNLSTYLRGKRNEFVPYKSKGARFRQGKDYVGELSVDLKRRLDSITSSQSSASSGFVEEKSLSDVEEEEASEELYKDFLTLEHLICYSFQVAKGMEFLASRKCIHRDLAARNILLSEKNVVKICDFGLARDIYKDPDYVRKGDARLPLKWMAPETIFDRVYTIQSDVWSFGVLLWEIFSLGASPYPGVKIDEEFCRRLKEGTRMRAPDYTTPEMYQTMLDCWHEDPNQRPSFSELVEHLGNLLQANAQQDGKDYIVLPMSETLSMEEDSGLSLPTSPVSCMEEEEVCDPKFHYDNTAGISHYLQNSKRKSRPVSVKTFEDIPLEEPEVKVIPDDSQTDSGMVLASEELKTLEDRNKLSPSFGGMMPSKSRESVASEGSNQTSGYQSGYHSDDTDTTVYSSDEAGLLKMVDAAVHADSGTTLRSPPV

Regarding `C=C(C)CCC[C@]1(C)OC(=O)[C@]23CC[C@@H]4C(=CCC5C(C)(C)[C@@H](O[C@@H]6OC[C@@H](OS(=O)(=O)[O-])[C@H](O)[C@H]6O[C@@H]6O[C@H](C)[C@@H](O[C@@H]7OC[C@@H](O)[C@H](O[C@@H]8O[C@H](CO)[C@@H](O)[C@H](OC)[C@H]8O)[C@H]7O)[C@H](O)[C@H]6O)CC[C@@]54C)[C@]2(C)C[C@H](OC(C)=O)[C@@H]31.[Na+]` (some centres undefined), the MIC80 with Cryptococcus neoformans turned out to be 16 µg/mL; with Candida tropicalis, 8 µg/mL; against Candida parapsilosis, 4 µg/mL. The half-inhibitory concentration (IC50) was 1.83 µM in the experiment with MKN-28; 2.03 µM in the experiment on MCF7; 1.36 µM in the experiment with HCT-116 [1]; 1.45 µM in the experiment with Bel-7402 [2]; 1.94 µM in experiment [3]; 1.6 µM in the experiment on HMEC-1. Further, the IC50 in experiment [6] stood at 2.2 µM; in experiment [7] it was 4.8 µM. For the same molecule, the minimal effective concentration in the experiment with Pyricularia oryzae was ≤ 16 µg/mL. In the experiment with HCT-116 [4], the outcome was inactive. Moreover, the outcome in the experiment with HCT-116 [5], with HCT-116 [9], with HCT-116 [10], in the experiment with Mus musculus [14] and in the experiment on Mus musculus [15] was Active. Also, the inhibition in vivo at 5 mg/kg with CCRF S-180 stood at 44.2%; with H22, 40.1%. Further, in the experiment with Bel-7402 [8], the inhibition in vivo at 500 mg/kg amounted to 58.6%. Besides, the T/C with Bel-7402 [11] is 45%; in the experiment on Bel-7402 [12], 42.2%; in the experiment with Bel-7402 [13] it was 32%.
